# Reference: ChEMBL document CHEMBL3286113, “New potent antibacterial oxazolidinone (MRX-I) with an improved class safety profile” (J Med Chem, 2014)
# Experiments:
# [1] = tested on: Staphylococcus; experiment: Antibacterial activity against beta-lactamase-negative Staphylococcus; format: functional
# [2] = tested on: Rattus norvegicus; experiment: Toxicity in female rat assessed as effect on lymphocyte count at 100 mg/kg/day, po bid administered for 4 weeks (reference value: 74.8%); format: organism-based; design: route oral; conditions: in vivo, 672 h
# [3] = tested on: Staphylococcus epidermidis; experiment: Antibacterial activity against methicillin-resistant Staphylococcus epidermidis; format: functional
# [4] = tested on: Streptococcus pneumoniae; experiment: Antibacterial activity against penicillin intermediate-sensitive Streptococcus pneumoniae ATCC 49619 clinical isolate in po dosed mouse systemic infection model; format: functional; conditions: ATCC 49619, po
# [5] = tested on: Rattus norvegicus; experiment: Toxicity in female rat assessed as effect on mean corpuscular volume at 100 mg/kg/day, po bid administered for 4 weeks (reference value: 53.72 fL); format: organism-based; design: route oral; conditions: in vivo, 672 h
# [6] = tested on: Staphylococcus haemolyticus; experiment: Antibacterial activity against Staphylococcus haemolyticus; format: functional
# [7] = tested on: Streptococcus constellatus; experiment: Antibacterial activity against Streptococcus constellatus; format: functional
# [8] = tested on: Streptococcus pneumoniae; experiment: Antibacterial activity against penicillin-sensitive Streptococcus pneumoniae isolate 0806 in po dosed mouse systemic infection model; format: functional; conditions: isolate 0806, po
# [9] = tested on: Staphylococcus aureus; experiment: Antibacterial activity against methicillin-sensitive Staphylococcus aureus; format: functional
# [10] = tested on: Staphylococcus aureus; experiment: Antibacterial activity against methicillin-resistant Staphylococcus aureus isolate 0612 in po dosed mouse systemic infection model; format: functional; conditions: isolate 0612, po
# [11] = tested on: Staphylococcus aureus; experiment: Antibacterial activity against methicillin-resistant Staphylococcus aureus by broth microdilution method; format: functional
# Method in brief: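 MIC determined against methicillin-resistant S. aureus strain SAU1009.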
# [12] = tested on: Streptococcus anginosus; experiment: Antibacterial activity against Streptococcus anginosus; format: functional
# [13] = biological target: T1, Amine oxidase [flavin-containing] A (Homo sapiens, UniProt P21397); experiment: Inhibition of MAO-A (unknown origin) using tyramine as substrate after 30 to 60 mins by fluorescence plate reader analysis
# T1 sequence (P21397 whole entry): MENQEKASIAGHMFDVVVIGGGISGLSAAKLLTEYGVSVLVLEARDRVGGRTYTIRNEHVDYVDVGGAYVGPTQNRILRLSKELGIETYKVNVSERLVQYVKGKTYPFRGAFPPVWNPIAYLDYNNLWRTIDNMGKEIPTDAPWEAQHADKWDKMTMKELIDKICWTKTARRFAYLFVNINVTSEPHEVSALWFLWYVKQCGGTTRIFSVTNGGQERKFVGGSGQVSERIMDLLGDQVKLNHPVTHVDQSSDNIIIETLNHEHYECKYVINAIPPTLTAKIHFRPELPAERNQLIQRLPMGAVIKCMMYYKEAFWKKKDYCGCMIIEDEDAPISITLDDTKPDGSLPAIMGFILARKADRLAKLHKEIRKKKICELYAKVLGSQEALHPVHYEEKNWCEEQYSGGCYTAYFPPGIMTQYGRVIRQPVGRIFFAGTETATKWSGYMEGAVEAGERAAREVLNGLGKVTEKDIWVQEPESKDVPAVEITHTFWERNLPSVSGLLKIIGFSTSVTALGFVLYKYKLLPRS
# [14] = tested on: Enterococcus faecalis; experiment: Antibacterial activity against vancomycin-resistant Enterococcus faecalis isolate EFL 4041 in po dosed mouse systemic infection model; format: functional; conditions: isolate EFL 4041, po
# [15] = tested on: Staphylococcus aureus; experiment: Antibacterial activity against Staphylococcus aureus by agar dilution method; format: functional
# Method in brief: (§1)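 MIC determined by agar dilution across S. aureus/MRSA isolates; MIC90 is the concentration inhibiting 90% of strains tested.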
# [16] = tested on: Streptococcus pneumoniae; experiment: Antibacterial activity against penicillin-resistant Streptococcus pneumoniae isolate 0613 in po dosed mouse systemic infection model; format: functional; conditions: isolate 0613, po
# [17] = tested on: Enterococcus; experiment: Bacteriostatic activity against vancomycin-sensitive Enterococcus; format: functional
# [18] = tested on: Streptococcus sanguinis; experiment: Antibacterial activity against Streptococcus sanguinis; format: functional
# [19] = tested on: Staphylococcus saprophyticus; experiment: Antibacterial activity against Staphylococcus saprophyticus; format: functional
# [20] = tested on: Enterococcus faecium; experiment: Bacteriostatic activity against vancomycin-sensitive Enterococcus faecium; format: functional
# [21] = Myelosuppression activity against human CD34-positive blood stem/progenitor cells assessed as growth inhibition after 9 to 10 days by CellTiter-Glo luminescent assay
# [22] = tested on: Rattus norvegicus; experiment: Toxicity in female rat assessed as effect on platelet count at 100 mg/kg/day, po bid administered for 4 weeks (reference value: 654.6 x 10^9/L); format: organism-based; design: route oral; conditions: in vivo, 672 h
# [23] = tested on: Enterococcus faecalis; experiment: Antibacterial activity against vancomycin-sensitive/high-level gentamycin-resistant Enterococcus faecalis isolate HH22 in po dosed mouse systemic infection model; format: functional; conditions: EnGen0297, po
# [24] = tested on: Rattus norvegicus; experiment: Toxicity in female rat assessed as effect on hemoglobin level at 100 mg/kg/day, po bid administered for 4 weeks (reference value: 141.8 g/L); format: organism-based; design: route oral; conditions: in vivo, 672 h
# [25] = tested on: Streptococcus pneumoniae; experiment: Bactericidal activity against penicillin intermediate-sensitive Streptococcus pneumoniae; format: functional
# [26] = tested on: Staphylococcus aureus; experiment: Antibacterial activity against linezolid-resistant Staphylococcus aureus isolate 4184; format: functional
# [27] = tested on: Staphylococcus aureus; experiment: Antibacterial activity against methicillin-sensitive Staphylococcus aureus ATCC 29213 in po dosed mouse systemic infection model; format: functional; conditions: ATCC 29213, po
# [28] = tested on: Streptococcus pyogenes; experiment: Antibacterial activity against Streptococcus pyogenes; format: functional
# [29] = tested on: Streptococcus dysgalactiae subsp. equisimilis; experiment: Antibacterial activity against Streptococcus equisimilis; format: functional
# [30] = tested on: Rattus norvegicus; experiment: Toxicity in female rat assessed as effect on neutrophil count at 100 mg/kg/day, po bid administered for 4 weeks (reference value: 22.4%); format: organism-based; design: route oral; conditions: in vivo, 672 h
# [31] = tested on: Streptococcus pneumoniae; experiment: Bactericidal activity against penicillin-sensitive Streptococcus pneumoniae; format: functional
# [32] = tested on: Rattus norvegicus; experiment: Toxicity in female rat assessed as effect on reticulocyte count at 100 mg/kg/day, po bid administered for 4 weeks (reference value: 1.48%); format: organism-based; design: route oral; conditions: in vivo, 672 h
# [33] = tested on: Streptococcus pyogenes; experiment: Antibacterial activity against Streptococcus pyogenes isolate 556; format: functional
# [34] = tested on: Staphylococcus epidermidis; experiment: Antibacterial activity against methicillin-sensitive Staphylococcus epidermidis; format: functional
# [35] = tested on: Rattus norvegicus; experiment: Toxicity in female rat assessed as effect on RBC count at 100 mg/kg/day, po bid administered for 4 weeks (reference value: 7.28 x 10^12/L); format: organism-based; design: route oral; conditions: in vivo, 672 h
# [36] = tested on: Staphylococcus aureus; experiment: Antibacterial activity against methicillin-sensitive Staphylococcus aureus isolate 15 in po dosed mouse systemic infection model; format: functional; conditions: isolate 15, po
# [37] = tested on: Streptococcus pyogenes; experiment: Antibacterial activity against Streptococcus pyogenes isolate 556 in po dosed mouse systemic infection model; format: functional; conditions: isolate 556, po
# [38] = tested on: Enterococcus faecalis; experiment: Antibacterial activity against vancomycin-sensitive Enterococcus faecalis ATCC 29212 in po dosed mouse systemic infection model; format: functional; conditions: ATCC 29212, po
# [39] = tested on: Streptococcus mitis; experiment: Antibacterial activity against Streptococcus mitis; format: functional
# [40] = tested on: Enterococcus faecium; experiment: Bacteriostatic activity against vancomycin-resistant Enterococcus faecium; format: functional
# [41] = tested on: Staphylococcus aureus; experiment: Antibacterial activity against Staphylococcus aureus in po dosed mouse septicemia model; format: functional
# [42] = tested on: Streptococcus agalactiae; experiment: Antibacterial activity against Streptococcus agalactiae; format: functional
# [43] = tested on: Rattus norvegicus; experiment: Toxicity in female rat assessed as effect on hematocrit level at 100 mg/kg/day, po bid administered for 4 weeks (reference value: 39.08%); format: organism-based; design: route oral; conditions: in vivo, 672 h
# [44] = tested on: Staphylococcus; experiment: Antibacterial activity against coagulase-negative Staphylococcus; format: functional
# [45] = tested on: Staphylococcus aureus; experiment: Antibacterial activity against methicillin-resistant Staphylococcus aureus isolate 0605 in po dosed mouse systemic infection model; format: functional; conditions: isolate 0605, po
# [46] = tested on: Rattus norvegicus; experiment: Toxicity in female rat assessed as effect on WBC count at 100 mg/kg/day, po bid administered for 4 weeks (reference value: 3.66 x 10^9/L); format: organism-based; design: route oral; conditions: in vivo, 672 h
# [47] = tested on: Enterococcus faecalis; experiment: Bacteriostatic activity against vancomycin-sensitive Enterococcus faecalis; format: functional
# [48] = tested on: Staphylococcus aureus; experiment: Antibacterial activity against methicillin-sensitive Staphylococcus aureus ATCC 29213; format: functional
# [49] = tested on: Rattus norvegicus; experiment: Toxicity in female rat assessed as effect on mean corpuscular hemoglobin level at 100 mg/kg/day, po bid administered for 4 weeks (reference value: 19.5 pg); format: organism-based; design: route oral; conditions: in vivo, 672 h
# [50] = tested on: Staphylococcus aureus; experiment: Antibacterial activity against methicillin-resistant Staphylococcus aureus by agar dilution method; format: functional; method in brief: as §1
# [51] = tested on: Streptococcus pneumoniae; experiment: Bactericidal activity against penicillin-resistant Streptococcus pneumoniae; format: functional
compound,measurement,setting,value
CC(=O)NC[C@H]1CN(c2ccc(N3CCOCC3)c(F)c2)C(=O)O1 [LINEZOLID],MIC50,[1],0.5 µg/mL
same,MIC90,[1],1 µg/mL
same,Activity,[2],86.2%
same,MIC50,[3],0.5 µg/mL
same,MIC90,[3],1 µg/mL
same,ED50,[4],8.17 mg/kg
same,Activity,[5],54.74 fL
same,MIC,[6],0.5 µg/mL
same,MIC50,[6],0.5 µg/mL
same,MIC90,[6],1 µg/mL
same,MIC50,[7],1 µg/mL
same,MIC90,[7],1 µg/mL
same,ED50,[8],16.8 mg/kg
same,MIC50,[9],1 µg/mL
same,MIC90,[9],1 µg/mL
same,ED50,[10],8.7 mg/kg
same,MIC90,[11],2 µg/mL
same,MIC50,[12],0.5 µg/mL
same,MIC90,[12],1 µg/mL
same,IC50,[13],24 µM
same,ED50,[14],6 mg/kg
same,MIC90,[15],8 µg/mL
same,ED50,[16],9.3 mg/kg
same,MIC50,[17],1 µg/mL
same,MIC90,[17],1 µg/mL
same,MIC,[18],0.06 µg/mL
same,MIC50,[19],1 µg/mL
same,MIC90,[19],1 µg/mL
same,MIC50,[20],1 µg/mL
same,MIC90,[20],1 µg/mL
same,IC50,[21],6.3 µg/mL
same,Activity,[22],487.4 ×10⁹ /L
same,ED50,[23],5.6 mg/kg
same,Activity,[24],112.8 g/L
same,MIC50,[25],0.5 µg/mL
same,MIC90,[25],0.5 µg/mL
same,MIC,[26],> 16 µg/mL
same,ED50,[27],9 mg/kg
same,MIC50,[28],1 µg/mL
same,MIC90,[28],1 µg/mL
same,MIC,[29],0.5 µg/mL
same,MIC50,[29],0.5 µg/mL
same,MIC90,[29],1 µg/mL
same,Activity,[30],13%
same,MIC50,[31],0.5 µg/mL
same,MIC90,[31],1 µg/mL
same,Activity,[32],1.64%
same,MIC,[33],1 µg/mL
same,MIC50,[34],0.5 µg/mL
same,MIC90,[34],0.5 µg/mL
same,Activity,[35],5.52 ×10¹² /L
same,ED50,[36],5.9 mg/kg
same,ED50,[37],7.8 mg/kg
same,ED50,[38],13.4 mg/kg
same,MIC50,[39],1 µg/mL
same,MIC90,[39],1 µg/mL
same,MIC,[40],1 µg/mL
same,MIC50,[40],1 µg/mL
same,MIC90,[40],1 µg/mL
same,ED50,[41],6.3 mg/kg
same,MIC,[42],1 µg/mL
same,MIC50,[42],1 µg/mL
same,MIC90,[42],1 µg/mL
same,Activity,[43],30.18%
same,MIC50,[44],0.5 µg/mL
same,MIC90,[44],1 µg/mL
same,ED50,[45],10.2 mg/kg
same,Activity,[46],1.9 ×10⁹ /L
same,MIC50,[47],1 µg/mL
same,MIC90,[47],1 µg/mL
same,MIC,[48],1 µg/mL
same,Activity,[49],20.52 pg
same,MIC50,[50],1 µg/mL
same,MIC90,[50],1 µg/mL
same,MIC50,[51],0.5 µg/mL
same,MIC90,[51],0.5 µg/mL
